Data taken from ChEMBL document CHEMBL1124676, “Hypoxia-selective antitumor agents. 2. Electronic effects of 4-substituents on the mechanisms of cytotoxicity and metabolic stability of nitracrine derivatives” (J Med Chem, 1989).

Assays:
CHO-AA8 [1] = assay: Inhibitory activity to reduce cell density by 50% of AA8 cells under aerobic conditions; format: functional, cell-based; conditions: Cricetulus griseus
Method in brief: (§1)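 Microassay: 200 AA8 or 300 UV-4 viable cells/well plus 5000 irradiated (35 Gy) AA8 feeder cells. Serial 2-fold drug dilutions added after 24 h. Plates held 18 h at 37 °C in chambers flushed with 5% CO2 in air or in N2 (with 1% H2, Pd catalyst). Then washed, grown 72-78 h, stained with methylene blue, A620−A405. IC50 vs 50% of control; three independent experiments.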

[2] = (§2) Extrapolated fraction of biological activity remaining at time zero of stirred aerobic AA8 suspension cultures; format: ADME; conditions: hamster
Method in brief: (§3)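 Plateau-phase AA8 cells, 10^6 cells/mL, stirred suspension under 5% CO2 in air or N2. Supernatants sampled over time (spun 1300g × 1 min) and dilutions assayed against log-phase UV-4 (seeded 3 × 10^3 cells/mL, 24 h earlier), 4-day continuous exposure, methylene blue staining. Activity remaining = IC50 at time zero / apparent IC50; half-life and zero-time intercept from log-linear regression.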

[3] = Half life of extracellular bioactivity assessed by bioassay of culture supernatant against hypoxic UV-4 cells; format: ADME, cell-based, Cricetulus griseus, UV4; conditions: chinese hamster, hypoxic UV-4 cell cultures (culture supernatant); method in brief: as §3
[4] = Extrapolated fraction of biological activity remaining at time zero of hypoxic AA8 suspension cultures; format: ADME; conditions: hamster; method in brief: as §3
[5] = Ratio for […], expressed as hypersensitivity factor under aerobic conditions; format: functional; method in brief: as §1
UV4 [6] = assay: Inhibitory ativity to reduce cell density by 50% of repair deffective mutant UV-4 cells in 96-well cultures under aerobic conditions; format: functional, cell-based; conditions: Cricetulus griseus; method in brief: as §1
[7] = Half life of extracellular bioactivity assessed by bioassay of culture supernatant against aerobic UV-4 cells; format: ADME, cell-based, Cricetulus griseus, UV4; conditions: chinese hamster, aerobic UV-4 cell cultures (culture supernatant); method in brief: as §3
UV4 [8] = assay: Inhibitory concentration required to reduce cell density in UV-4 cells to 50% of controls (cells were exposed to compound for 4 days continuously); format: functional, cell-based; conditions: Cricetulus griseus, UV4, 96 h
Method in brief: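 UV-4 cells seeded at 3 × 10^3 cells/mL about 24 h before drug, exposed continuously for 4 days, then methylene blue staining. IC50 = concentration reducing absorbance to 50% of controls; six determinations.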

[9] = Ratio of growth inhibition of compound to reduce cell density by 50% of AA8 cells under aerobic and hypoxic conditions (air/N2); format: functional, CHO-AA8; method in brief: as §1
[10] = Ratio of growth inhibition of compound to reduce cell density by 50% of repair deffective mutant UV-4 cells in 96-well cultures under aerobic and hypoxic conditions (air/N2); format: functional; method in brief: as §1
[11] = Total compound concentration in AA8 suspension cultures at zero time; format: ADME; conditions: hamster
[12] = Hypersensitivity factor (HF) of IC50 (AA8) / IC50 (UV-4) of compound for repair deffective mutants; format: functional
Method in brief: (§4)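 Miniassay: AA8, UV-4, UV-5 or EM-9 cells were seeded at 2 × 10^4 cells/mL in 24-well dishes. After 24 h, five 2-fold serial concentrations were added in duplicate and held 4 h at 37 °C. Cells were washed, grown 30 h more, trypsinized and counted electronically. IC50 is 50% of mean control cell density. HF = IC50(AA8)/IC50(mutant), mean ± SE of 2–4 experiments.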

[13] = Hypersensitivity factor (HF) of IC50 (AA8) / IC50 (UV-5) of compound for repair deffective mutants; format: functional; method in brief: as §4
[14] = Hypersensitivity factor (HF) of IC50 (AA8) / IC50 (EM-9) of compound for repair deffective mutants; format: functional; method in brief: as §4
[15] = Half life of extracellular bioactivity assessed by bioassay of culture supernatant against aerobic UV-4 cells; No statistically significant trend with time; format: ADME, cell-based, Cricetulus griseus; conditions: chinese hamster, uv4; method in brief: as §3
CHO-AA8 [16] = assay: as §2; format: functional, Cricetulus griseus; method in brief: as §3
[17] = Ratio for hypoxic AA8/ hypoxic UV-4, expressed as hypersensitivity factor under hypoxic conditions; format: functional; method in brief: as §1

Structure (SMILES) | IC50 (CHO-AA8 [1]) [µM] | A0 [2] | half-life [3] [h] | A0 [4] | Ratio [5] | IC50 (UV4 [6]) [µM] | half-life [7] [h] | IC50 (UV4 [8]) [µM] | Ratio [9] | Ratio [10] | CO [11] [mM] | Ratio [12] | Ratio [13] | Ratio [14] | T1/2 [15] | A0 (CHO-AA8 [16]) | Ratio [17]
CC(=O)OCCN(CCOC(C)=O)c1ccc([N+](=O)[O-])c2c(NCCCN(C)C)c3ccccc3nc12 | 43 | 1.11 | 8.4 | 1.03 | 4.8 | 11.6 | 18 | 3.45 | 4.5 | 4.8 | – | – | – | – | – | – | –
CN(C)CCCNc1c2ccccc2nc2c(N(CCO)CCO)ccc([N+](=O)[O-])c12 | 62 | – | – | – | – | 19.4 | – | – | – | – | – | – | – | – | – | – | –
CN(C)CCCNc1c2ccccc2nc2c(Cl)ccc([N+](=O)[O-])c12 | 0.033 | 0.79 | 0.68 | 0.56 | 13 | 0.0033 | 4.3 | 0.00062 | 3.7 | 4.9 | 0.04 | – | – | – | – | – | –
CCOS(C)(=O)=O [METHANESULFONIC ACID ETHYL ESTER] | – | – | – | – | – | – | – | – | – | – | – | 1.3 | 1.2 | 6.3 | – | – | –
COc1cc(NS(C)(=O)=O)ccc1Nc1c2ccccc2nc2ccccc12 | – | – | – | – | – | – | – | – | – | – | – | 0.9 | 0.9 | 0.68 | – | – | –
CO[C@@]12[C@H](COC(N)=O)C3=C(C(=O)C(C)=C(N)C3=O)N1C[C@@H]1N[C@@H]12 | – | – | – | – | – | – | – | – | – | – | – | 86 | 2.35 | 0.78 | – | – | –
O=[N+]([O-])c1cc[n+]([O-])c2ccccc12 [4-NITROQUINOLINE-1-OXIDE] | – | – | – | – | – | – | – | – | – | – | – | 17 | 16 | 0.8 | – | – | –
CN(C)CCCNc1c2ccccc2nc2cccc([N+](=O)[O-])c12 [NITRACRINE] | 0.0263 | 0.86 | 0.84 | 0.98 | 14.9 | 0.002 | 7.3 | 0.00066 | – | 3.8 | 0.04 | 12.8 | 8 | 1.8 | – | – | –
CN(C)CCCNc1c2ccccc2nc2c(N(C)C)ccc([N+](=O)[O-])c12 | 18.9 | 0.78 | 2.3 | 0.68 | 2.1 | 6.2 | 4.8 | 0.41 | 3.3 | 2.3 | – | – | – | – | – | – | –
CN(C)CCCNc1c2ccccc2nc2c(F)ccc([N+](=O)[O-])c12 | 0.25 | 0.64 | 0.77 | 0.84 | 21 | 0.012 | 0.91 | 0.002 | 1.3 | 1.4 | 0.1 | – | – | – | – | – | –
Cc1ccc([N+](=O)[O-])c2c(NCCCN(C)C)c3ccccc3nc12 | 0.076 | 0.65 | 0.99 | 1.12 | 9 | 0.008 | – | 0.00165 | 5 | 4.6 | 0.2 | – | – | – | Not Active | – | –
CN(C)CCCNc1c2ccccc2nc2ccccc12 | – | – | – | – | – | – | – | – | – | – | – | 1.03 | 0.87 | 0.78 | – | – | –
COC(=O)c1ccc([N+](=O)[O-])c2c(NCCCN(C)C)c3ccccc3nc12 | 2.9 | – | 3.9 | 0.45 | 1.5 | 1.95 | – | 0.59 | 1.2 | 1.2 | 0.01 | – | – | – | Not Active | 0.47 | 1.5
COc1ccc([N+](=O)[O-])c2c(NCCCN(C)C)c3ccccc3nc12 | 0.616 | 0.76 | 5.2 | 0.78 | 7.8 | 0.063 | 14 | 0.0145 | 5.3 | 4.2 | 3 | – | – | – | – | – | –
O=C(O)CCCc1ccc(N(CCCl)CCCl)cc1 | – | – | – | – | – | – | – | – | – | – | – | 43 | 1.4 | 0.69 | – | – | –
